From paper PMC12709234 (RSC Advances, 2025)

Legend:
[1] = Metabolic stability in mouse liver microsomes; type: in vitro ADME; conditions: 1 µM, scaled from in vitro clearance
Summary of the method: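 Mouse liver microsomes were incubated in duplicate with test compound (final 1 µM, <0.1% DMSO) in 50 mM phosphate pH 7.4 at 37 °C for 1 h, with and without an NADPH regenerating system. Samples were taken at 0, 10, 20, 30, 45 and 60 min, quenched with ACN/MeOH (2:1) plus internal standard and analysed by LC-MS/MS. t1/2 came from non-linear regression; Clint was derived from it and normalized to protein. Scaling used 52.5 mg protein/g liver, 85.7 g liver/kg and LBF 131 mL min−1 kg−1.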

[2] = test system: P-glycoprotein (human MDR1); experiment: Permeability on MDCKII-hMDR1 cell monolayers; type: in vitro ADME, canine; conditions: dog, MDCK-MDR1, pH 7.4
Summary of the method: (§1)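 MDCKII cells overexpressing human MDR1 were seeded on 96-well inserts (0.25 × 10^6 cells per mL) and grown 3 days to confluence. Monolayers were equilibrated 30 min in DPBS pH 7.4 with 1% DMSO. Test compound (10 µM) with lucifer yellow (100 µM, integrity marker) was applied apical-to-basolateral and basolateral-to-apical for 60 min at 37 °C with agitation. Both compartments, plus donor at start, were quantified by LC-MS/MS.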

[3] = test system: MDCKII-hMDR1 cell monolayers; experiment: Permeability on MDCKII-hMDR1 cell monolayers; type: in vitro ADME, canine; conditions: MDCKII-hMDR1
Summary of the method: as §1

[4] = test system: human tumor cell lines (Capan-1, HCT-116, LN-229, NCI-H460, DND-41, HL-60, K562, Z-138); experiment: Antiproliferative assays, panel of human tumor cell lines; type: cell-based
Summary of the method: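 Cells from ATCC (DND-41 from DSMZ) were grown in medium with 10% FBS in 384-well plates. Adherent lines were plated overnight first: Capan-1 at 500 and HCT-116, NCI-H460 and LN-229 at 1500 cells/well. Suspension lines were seeded onto compound: HL-60, K-562 and Z-138 at 2500 and DND-41 at 5500 cells/well. Seven concentrations, 100–0.006 µM, from DMSO stocks, 72 h. […] At least two independent experiments.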

Bcl-2 = conditions: read-out: IC50 (Bcl-2); PDB 6QGK, CHEMBL4438456; cited from earlier work

| % LBF predicted in vivo hepatic clearance [1] [% LBF] | Papp A→B at 60 min, 10 µM [2] [×10⁻⁶ cm/s] | Papp B→A at 60 min, 10 µM [2] [×10⁻⁶ cm/s] | Permeability classification [3] | efflux ratio at 60 min, 10 µM [2] | Efflux classification [3] | Papp at 60 min, 10 µM [2] [×10⁻⁶ cm/s] | IC50 ([4]; Homo sapiens, read-out: IC50 values against DND-41, HL-60, Z-138 and Capan-1) [µM] | Compound | antiproliferative activity (in words) ([4]; all evaluated human tumor cell lines) | IC50 (Bcl-2) [nM] |
| --- | --- | --- | --- | --- | --- | --- | --- | --- | --- | --- |
| >97 | 1.7 |  | low to moderate |  |  |  |  | c1ccc(-c2cc(CNc3cccc4cccnc34)on2)cc1 [Compound 8a, 3-Phenyl-5-((quinolin-8-yl-azaneyl)methyl)isoxazole] |  |  |
| 96 | 17.2 | 27.8 | High | 1.6 | low | > 10 |  | c1ccc(-c2cc(CNc3cccc4cccnc34)on2)nc1 [Compound 8b, N-((3-(Pyridin-2-yl)isoxazol-5-yl)methyl)quinolin-8-amine] |  |  |
|  | < 0.1 | < 0.1 | Low/— |  |  |  |  | FC(F)(F)c1ccc(-c2cc(CNc3cccc4cccnc34)on2)cc1 [Compound 8c, N-((3-(4-(Trifluoromethyl)phenyl)isoxazol-5-yl)methyl)quinolin-8-amine] |  |  |
| 51 | < 0.1 | < 0.1 | Low/— |  |  |  |  | Clc1ccc(-c2cc(CNc3cccc4cccnc34)on2)c(Cl)c1 [Compound 8d, N-((3-(2,4-Dichlorophenyl)isoxazol-5-yl)methyl)quinolin-8-amine] |  |  |
| 55 | 3.6 | 3.1 | Moderate | 0.9 | low |  |  | N#Cc1ccc(-c2cc(CNc3cccc4cccnc34)on2)cc1 [Compound 8e, 4-(5-((Quinolin-8-ylamino)methyl)isoxazol-3-yl)benzonitrile] |  |  |
| 53 | 15 | 13.7 | High | 0.9 | low | > 10 | 2.1 to 4.7 | N/C(=N\O)c1ccc(-c2cc(CNc3cccc4cccnc34)on2)cc1 [Compound 8f, (Z)-N′-hydroxy-4-(5-((quinolin-8-ylamino)methyl)isoxazol-3-yl)benzimidamide] |  |  |

Continued, compound first:

| Compound | % LBF predicted in vivo hepatic clearance [1] [% LBF] | Papp A→B at 60 min, 10 µM [2] [×10⁻⁶ cm/s] | Papp B→A at 60 min, 10 µM [2] [×10⁻⁶ cm/s] | Permeability classification [3] | efflux ratio at 60 min, 10 µM [2] | Efflux classification [3] | Papp at 60 min, 10 µM [2] [×10⁻⁶ cm/s] | IC50 ([4]; Homo sapiens, read-out: IC50 values against DND-41, HL-60, Z-138 and Capan-1) [µM] | antiproliferative activity (in words) ([4]; all evaluated human tumor cell lines) | IC50 (Bcl-2) [nM] |
| --- | --- | --- | --- | --- | --- | --- | --- | --- | --- | --- |
| FC(F)(F)c1cc(OCc2cc(-c3ccccc3)no2)c2ccccc2n1 [Compound 7a, 3-Phenyl-5-(((2-(trifluoromethyl)quinolin-4-yl)oxy)methyl)isoxazole] | 74 | < 0.1 | 0.1 | low to moderate |  |  |  |  |  |  |
| FC(F)(F)c1cc(OCc2cc(-c3ccccn3)no2)c2ccccc2n1 [Compound 7b, 3-(Pyridin-2-yl)-5-(((2-(trifluoromethyl)quinolin-4-yl)oxy)methyl)isoxazole] | 87 | 6.5 | 4.6 | low to moderate | 0.7 | low |  |  | did not exhibit any antiproliferative effects |  |
| CCCCN(CCCC)C(=O)c1cc(C)n(-c2ccccc2C(=O)N2Cc3ccccc3C[C@H]2CN)n1 [Compound J1Q, (S)-1-(2-(3-(aminomethyl)-1,2,3,4-tetrahydroisoquinoline-2-carbonyl)phenyl)-N,N-dibutyl-5-methyl-1H-pyrazole-3-carboxamide] |  |  |  |  |  |  |  |  |  | 1300 |
